From ChEMBL document CHEMBL4028905, “A Unique Approach to Design Potent and Selective Cyclic Adenosine Monophosphate Response Element Binding Protein, Binding Protein (CBP) Inhibitors” (J Med Chem, 2017)
Calls of active or inactive are those of the source. The rule behind the calls is not given here.

Legend:
CREB-binding protein [1] = molecular target: T1, CREB-binding protein (Homo sapiens, UniProt Q92793); experiment: Inhibition of His tagged recombinant CBP (unknown origin) by TR-FRET assay
In short: (§1)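 Recombinant His-tagged bromodomains purified by Ni affinity, tag removed with thrombin, checked by mass spectrometry. Assay is TR-FRET competition against a biotinylated small-molecule ligand. Normalized inhibition vs concentration fit to 4-parameter Hill equation; […] for optimization.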
Target sequence in this assay (Q92793 whole entry): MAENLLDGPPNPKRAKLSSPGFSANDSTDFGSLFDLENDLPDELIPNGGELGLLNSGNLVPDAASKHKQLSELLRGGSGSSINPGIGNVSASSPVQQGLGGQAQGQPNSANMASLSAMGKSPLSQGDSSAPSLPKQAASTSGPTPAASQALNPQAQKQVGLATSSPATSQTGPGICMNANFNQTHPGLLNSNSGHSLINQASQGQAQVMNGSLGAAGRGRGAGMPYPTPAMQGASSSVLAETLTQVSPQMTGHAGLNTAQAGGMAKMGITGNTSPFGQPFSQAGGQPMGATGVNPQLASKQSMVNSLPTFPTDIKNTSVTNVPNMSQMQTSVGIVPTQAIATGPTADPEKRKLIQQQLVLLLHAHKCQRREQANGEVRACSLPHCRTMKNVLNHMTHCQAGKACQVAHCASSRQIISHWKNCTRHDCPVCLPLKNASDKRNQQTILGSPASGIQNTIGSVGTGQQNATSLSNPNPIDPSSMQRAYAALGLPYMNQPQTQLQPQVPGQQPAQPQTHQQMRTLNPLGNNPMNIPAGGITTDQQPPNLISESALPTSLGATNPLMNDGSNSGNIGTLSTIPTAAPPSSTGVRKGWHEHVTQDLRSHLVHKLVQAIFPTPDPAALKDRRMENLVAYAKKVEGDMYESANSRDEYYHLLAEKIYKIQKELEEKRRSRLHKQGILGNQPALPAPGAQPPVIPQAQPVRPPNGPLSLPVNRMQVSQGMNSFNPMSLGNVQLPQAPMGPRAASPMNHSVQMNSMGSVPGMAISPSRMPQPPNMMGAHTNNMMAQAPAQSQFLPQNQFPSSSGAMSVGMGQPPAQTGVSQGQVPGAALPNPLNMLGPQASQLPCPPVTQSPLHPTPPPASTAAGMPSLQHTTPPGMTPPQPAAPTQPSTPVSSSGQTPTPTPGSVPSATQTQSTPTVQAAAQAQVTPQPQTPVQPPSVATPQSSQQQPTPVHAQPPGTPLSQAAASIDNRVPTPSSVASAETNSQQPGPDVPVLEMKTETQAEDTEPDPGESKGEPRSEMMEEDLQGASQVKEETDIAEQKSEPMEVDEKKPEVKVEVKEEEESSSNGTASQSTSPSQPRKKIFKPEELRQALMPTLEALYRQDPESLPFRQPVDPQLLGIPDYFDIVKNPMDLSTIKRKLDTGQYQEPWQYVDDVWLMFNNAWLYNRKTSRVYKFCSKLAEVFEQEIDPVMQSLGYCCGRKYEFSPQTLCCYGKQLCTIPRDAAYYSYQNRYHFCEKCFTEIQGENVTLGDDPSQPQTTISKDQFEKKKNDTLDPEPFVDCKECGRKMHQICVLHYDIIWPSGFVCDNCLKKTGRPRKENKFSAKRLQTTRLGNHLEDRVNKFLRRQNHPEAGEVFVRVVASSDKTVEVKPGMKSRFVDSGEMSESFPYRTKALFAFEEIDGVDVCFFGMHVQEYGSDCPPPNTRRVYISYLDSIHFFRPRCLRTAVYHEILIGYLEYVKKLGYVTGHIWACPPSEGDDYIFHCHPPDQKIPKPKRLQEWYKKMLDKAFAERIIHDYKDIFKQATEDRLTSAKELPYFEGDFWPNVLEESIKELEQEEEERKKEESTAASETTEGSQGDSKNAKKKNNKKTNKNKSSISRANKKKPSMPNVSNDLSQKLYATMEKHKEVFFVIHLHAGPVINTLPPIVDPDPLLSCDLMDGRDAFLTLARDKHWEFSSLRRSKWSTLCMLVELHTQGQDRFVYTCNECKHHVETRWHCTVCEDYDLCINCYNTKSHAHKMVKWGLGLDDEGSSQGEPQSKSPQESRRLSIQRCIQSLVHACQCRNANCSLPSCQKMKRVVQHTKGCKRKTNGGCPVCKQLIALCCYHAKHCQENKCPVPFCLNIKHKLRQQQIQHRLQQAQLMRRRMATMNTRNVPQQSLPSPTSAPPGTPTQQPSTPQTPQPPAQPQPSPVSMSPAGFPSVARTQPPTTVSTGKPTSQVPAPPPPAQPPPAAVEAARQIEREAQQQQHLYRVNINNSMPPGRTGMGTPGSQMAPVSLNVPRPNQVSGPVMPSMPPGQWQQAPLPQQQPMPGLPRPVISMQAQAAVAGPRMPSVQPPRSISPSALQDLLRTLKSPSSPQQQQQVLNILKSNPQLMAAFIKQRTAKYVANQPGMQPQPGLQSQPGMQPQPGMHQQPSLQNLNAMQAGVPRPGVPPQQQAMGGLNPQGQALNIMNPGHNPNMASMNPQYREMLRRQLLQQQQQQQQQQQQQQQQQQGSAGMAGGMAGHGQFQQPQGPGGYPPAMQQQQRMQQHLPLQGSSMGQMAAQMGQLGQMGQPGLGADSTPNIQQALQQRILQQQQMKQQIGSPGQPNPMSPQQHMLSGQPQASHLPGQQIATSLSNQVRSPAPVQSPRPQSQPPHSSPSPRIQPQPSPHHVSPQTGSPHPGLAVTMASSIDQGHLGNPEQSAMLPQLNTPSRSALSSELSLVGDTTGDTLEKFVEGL

[2] = molecular target: Bromodomain-containing protein 4 (Homo sapiens, UniProt O60885); experiment: Inhibition of His tagged recombinant BRD4 bromodomain 1 (unknown origin) by TR-FRET assay; in short: as §1
Homo sapiens = organism: Homo sapiens; experiment: Selectivity ratio of IC50 for His tagged recombinant BRD4 bromodomain 1 (unknown origin) to IC50 for His tagged recombinant CBP (unknown origin)
[3] = molecular target: CREB-binding protein/Histone acetyltransferase p300 (Homo sapiens, UniProt Q09472+Q92793); experiment: Inhibition of P300/CBP in human MV4-11 cells assessed as reduction in MYC expression after 4 hrs by luminescence based assay; type: cell-based
In short: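 MV-4-11 cells plated at 10,000 per well in RPMI1640 with 10% FBS and 2 mM L-glutamine. Compounds added in DMSO at a final 0.1% and incubated 4 h at 37 °C before MYC expression read-out; EC50 derived.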

[4] = Intrinsic clearance in human liver microsomes at 1 uM in presence of NADPH by LC-MS/MS analysis; type: ADME, microsome; details: read-out: CLH
[5] = Intrinsic clearance in rat liver microsomes at 1 uM in presence of NADPH by LC-MS/MS analysis; type: ADME, microsome; details: read-out: CLH
[6] = Intrinsic clearance in mouse liver microsomes at 1 uM in presence of NADPH by LC-MS/MS analysis; type: ADME, microsome; details: read-out: CLH
[7] = Oral bioavailability in CD-1 mouse at 5 mg/kg by LC-MS/MS analysis; type: ADME, organism-based; details: in vivo
In short: (§2)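 Female CD-1 mice, 6–9 weeks, 20–35 g, n = 3 per route. Dosing was 1 mg/kg i.v. in PEG400/DMSO/water (35/10/55 v/v) or 5 mg/kg p.o. suspended in 0.5% methylcellulose/0.2% Tween 80. Serial tail-nick blood sampled to 24 h and diluted in K2EDTA water. Analysis by acetonitrile precipitation and LC–MS/MS (MRM, positive ESI); LLOQ 0.001 μM.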

[8] = molecular target: T2, Bromodomain-containing protein 9 (Homo sapiens, UniProt Q9H8M2); experiment: Binding affinity to human BRD9 (R130 to V259) expressed in bacterial cells by BromoScan assay; type: cell-based
T2 sequence (Q9H8M2 whole entry): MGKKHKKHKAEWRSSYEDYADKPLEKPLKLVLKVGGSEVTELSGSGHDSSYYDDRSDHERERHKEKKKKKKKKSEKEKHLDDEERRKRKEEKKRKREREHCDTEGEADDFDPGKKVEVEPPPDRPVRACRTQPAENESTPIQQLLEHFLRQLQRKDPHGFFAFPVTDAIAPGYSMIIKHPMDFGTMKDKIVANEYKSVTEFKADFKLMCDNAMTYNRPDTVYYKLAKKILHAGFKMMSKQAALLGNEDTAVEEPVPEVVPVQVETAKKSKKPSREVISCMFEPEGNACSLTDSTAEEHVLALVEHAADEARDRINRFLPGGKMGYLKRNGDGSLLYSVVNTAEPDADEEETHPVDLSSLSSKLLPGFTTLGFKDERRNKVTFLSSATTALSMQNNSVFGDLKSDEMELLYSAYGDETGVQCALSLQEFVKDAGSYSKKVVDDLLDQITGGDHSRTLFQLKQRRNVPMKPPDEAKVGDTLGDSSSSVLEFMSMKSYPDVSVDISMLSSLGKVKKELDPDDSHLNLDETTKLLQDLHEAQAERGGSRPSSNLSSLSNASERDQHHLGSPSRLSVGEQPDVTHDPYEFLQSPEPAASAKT

[9] = molecular target: T3, Bromodomain-containing protein 7 (Homo sapiens, UniProt Q9NPI1); experiment: Binding affinity to human BRD7 (L125 to R254) expressed in mammalian cells by BromoScan assay; type: cell-based
T3 sequence (Q9NPI1 whole entry): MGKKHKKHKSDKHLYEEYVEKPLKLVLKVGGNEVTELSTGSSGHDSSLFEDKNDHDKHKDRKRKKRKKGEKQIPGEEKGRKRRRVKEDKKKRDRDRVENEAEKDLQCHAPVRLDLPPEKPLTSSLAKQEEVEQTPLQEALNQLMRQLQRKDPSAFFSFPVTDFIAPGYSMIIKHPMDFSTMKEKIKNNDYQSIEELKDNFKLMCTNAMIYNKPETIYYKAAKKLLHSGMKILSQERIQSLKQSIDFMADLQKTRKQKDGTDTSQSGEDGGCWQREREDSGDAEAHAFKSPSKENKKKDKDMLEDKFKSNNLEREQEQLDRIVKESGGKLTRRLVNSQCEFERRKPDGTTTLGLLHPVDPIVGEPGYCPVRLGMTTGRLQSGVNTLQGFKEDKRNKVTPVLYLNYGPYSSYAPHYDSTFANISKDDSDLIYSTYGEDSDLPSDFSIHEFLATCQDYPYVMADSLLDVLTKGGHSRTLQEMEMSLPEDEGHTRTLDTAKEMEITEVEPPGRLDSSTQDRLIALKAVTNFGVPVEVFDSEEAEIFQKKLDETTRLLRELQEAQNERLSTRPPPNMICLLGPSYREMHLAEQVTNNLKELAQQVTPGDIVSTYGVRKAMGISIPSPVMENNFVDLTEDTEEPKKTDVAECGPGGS

[10] = molecular target: T4, Transcription intermediary factor 1-alpha (Homo sapiens, UniProt O15164); experiment: Binding affinity to human TRIM24 (G862 to E980) expressed in bacterial cells by BromoScan assay; type: cell-based
T4 sequence (O15164 whole entry): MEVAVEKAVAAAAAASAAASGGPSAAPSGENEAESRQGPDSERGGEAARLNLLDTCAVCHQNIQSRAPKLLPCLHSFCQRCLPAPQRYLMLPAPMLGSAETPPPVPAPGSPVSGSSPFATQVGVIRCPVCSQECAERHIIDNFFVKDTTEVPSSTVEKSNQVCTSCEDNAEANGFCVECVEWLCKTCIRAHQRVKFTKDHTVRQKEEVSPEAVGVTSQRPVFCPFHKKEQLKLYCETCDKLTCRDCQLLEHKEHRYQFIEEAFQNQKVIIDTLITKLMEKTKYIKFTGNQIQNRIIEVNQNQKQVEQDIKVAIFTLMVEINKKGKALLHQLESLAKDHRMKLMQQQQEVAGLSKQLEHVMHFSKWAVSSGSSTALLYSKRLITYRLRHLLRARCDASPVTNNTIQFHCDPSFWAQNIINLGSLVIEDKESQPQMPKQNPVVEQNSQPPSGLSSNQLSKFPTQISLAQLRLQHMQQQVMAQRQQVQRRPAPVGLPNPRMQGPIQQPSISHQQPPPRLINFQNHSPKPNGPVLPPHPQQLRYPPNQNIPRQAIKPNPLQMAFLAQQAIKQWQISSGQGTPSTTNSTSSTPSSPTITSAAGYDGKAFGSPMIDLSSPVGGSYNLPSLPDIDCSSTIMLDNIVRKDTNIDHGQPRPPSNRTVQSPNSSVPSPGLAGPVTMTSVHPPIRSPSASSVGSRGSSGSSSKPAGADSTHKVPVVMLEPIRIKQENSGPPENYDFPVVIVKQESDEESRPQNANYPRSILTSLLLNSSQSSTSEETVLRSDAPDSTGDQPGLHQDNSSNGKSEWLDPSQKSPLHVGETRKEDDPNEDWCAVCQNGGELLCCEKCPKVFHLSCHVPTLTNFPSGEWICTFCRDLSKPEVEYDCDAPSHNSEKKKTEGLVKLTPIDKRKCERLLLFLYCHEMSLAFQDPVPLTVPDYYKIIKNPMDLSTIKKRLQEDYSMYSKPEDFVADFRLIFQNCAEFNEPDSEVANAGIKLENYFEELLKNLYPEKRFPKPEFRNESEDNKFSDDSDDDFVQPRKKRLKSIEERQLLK

[11] = molecular target: Bromodomain-containing protein 3 (Homo sapiens, UniProt Q15059); experiment: Binding affinity to human BRD3 bromodomain 2 (G306 to P416) expressed in bacterial cells by BromoScan assay; type: cell-based
CREB-binding protein [12] = molecular target: T1, CREB-binding protein; experiment: Binding affinity to human CBP (R1081 to G1197) expressed in bacterial cells by BromoScan assay; type: cell-based
[13] = molecular target: Histone acetyltransferase p300 (Homo sapiens) (UniProt Q09472); experiment: Binding affinity to human P300 (A1040 to G1161) expressed in bacterial cells by BromoScan assay; type: cell-based
[14] = Total clearance in CD-1 mouse at 1 mg/kg, iv or 5 mg/kg, po by LC-MS/MS analysis; type: ADME, organism-based; details: in vivo; in short: as §2
[15] = Volume of distribution at steady state in CD-1 mouse at 1 mg/kg, iv or 5 mg/kg, po by LC-MS/MS analysis; type: ADME, organism-based; details: in vivo, read-out: Vdss; in short: as §2
[16] = Half life in CD-1 mouse at 1 mg/kg, iv by LC-MS/MS analysis; type: ADME, organism-based; details: in vivo; in short: as §2

Sequence of Bromodomain-containing protein 3 (Q15059 whole entry): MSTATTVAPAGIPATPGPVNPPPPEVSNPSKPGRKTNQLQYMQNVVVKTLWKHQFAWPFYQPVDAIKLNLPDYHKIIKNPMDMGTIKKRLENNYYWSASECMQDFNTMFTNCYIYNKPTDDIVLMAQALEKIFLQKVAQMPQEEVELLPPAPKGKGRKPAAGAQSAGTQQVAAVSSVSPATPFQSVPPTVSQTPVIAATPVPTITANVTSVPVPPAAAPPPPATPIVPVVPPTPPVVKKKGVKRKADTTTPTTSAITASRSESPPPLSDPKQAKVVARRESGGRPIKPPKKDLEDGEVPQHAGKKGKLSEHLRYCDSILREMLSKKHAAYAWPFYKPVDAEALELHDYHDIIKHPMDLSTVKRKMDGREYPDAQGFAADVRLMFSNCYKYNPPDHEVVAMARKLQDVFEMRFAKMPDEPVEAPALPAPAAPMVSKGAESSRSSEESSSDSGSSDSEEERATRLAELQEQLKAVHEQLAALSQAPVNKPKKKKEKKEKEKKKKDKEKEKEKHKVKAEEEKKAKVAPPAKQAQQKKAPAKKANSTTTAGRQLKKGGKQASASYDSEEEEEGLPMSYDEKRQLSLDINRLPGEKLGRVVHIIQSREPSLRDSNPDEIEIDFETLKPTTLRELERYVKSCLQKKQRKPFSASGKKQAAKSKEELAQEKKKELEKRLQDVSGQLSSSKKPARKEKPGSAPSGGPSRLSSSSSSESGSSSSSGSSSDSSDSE

## CNC(=O)c1c[nH]c2c(C(C)C)nc(N3CCCc4cc(-c5cnn(C)c5)c(C(F)F)cc43)cc12
CREB-binding protein [1]
  IC50: 2.2 nM
[2]
  IC50: 2300 nM
Homo sapiens
  Ratio IC50: 1050
[3]
  EC50: 53 nM
[4]
  CLint scaled at 1 µM: 13 mL/min/kg
[5]
  CLint scaled at 1 µM: 25 mL/min/kg
[6]
  CLint scaled at 1 µM: 50 mL/min/kg
[7]
  bioavailability: 52%
[8]
  Kd: > 10000 nM
[9]
  Kd: > 10000 nM
[10]
  Kd: > 10000 nM
[11]
  Kd: > 10000 nM
CREB-binding protein [12]
  Activity: Active
[13]
  Activity: Active
[14]
  clearance: 18.2 mL/min/kg
[15]
  Vd: 1.9 L/kg
[16]
  half-life: 1.3 h
